{"source": "paper PMC3046310", "about": "(Bioconjugate chemistry, 2010)", "key": {"A375M human melanoma": {"system": "A375M human melanoma", "test": "Biodistribution in Foxn1 nude mice bearing A375M tumors", "format": "in vivo"}, "B16F10 murine melanoma": {"system": "B16F10 murine melanoma", "test": "Biodistribution in C57BL/6 mice bearing B16F10 tumors", "format": "in vivo", "how_it_was_run": "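Male C57BL/6 mice, 5–6 weeks old, were given 1 × 10^6 B16F10 cells in the right flank. At tumor diameter ~8 mm, 110–130 μCi (4.07–4.81 MBq) 18F tracer in PBS (0.01 M, pH 7.4) was injected i.v. into the tail vein. Mice (n=3) were killed by CO2 at 1, 2 and 4 h p.i. Tumor, blood and organs were weighed and γ-counted, giving %ID/g. Groups were compared by unpaired Student's t-test.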"}, "A375M melanoma": {"system": "A375M melanoma", "test": "Small-animal PET imaging of mice bearing A375M tumors", "format": "in vivo, human", "how_it_was_run": "(§1)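 Mice bearing B16F10 or A375M tumors received 110–130 μCi (4.07–4.81 MBq) 18F tracer via the tail vein. At 1 and 2 h p.i., mice under 2% isoflurane were placed prone for 5-min static small-animal PET scans, reconstructed by 2D OSEM without attenuation correction. ROIs drawn on decay-corrected coronal images were converted to %ID/g using a calibration constant, assuming 1 g/mL tissue density.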"}, "B16F10 tumors": {"system": "B16F10 tumors", "test": "Small-animal PET imaging of mice bearing B16F10 tumors", "format": "in vivo, murine", "details": "for PET tumor delineation / image quality: B16F10 tumors, 1 and 2 h p.i.", "how_it_was_run": "as §1"}, "MC1R [1]": {"molecular_target": "T1, MC1R (Mus musculus, UniProt Q01727)", "T1 sequence (Q01727 whole entry)": "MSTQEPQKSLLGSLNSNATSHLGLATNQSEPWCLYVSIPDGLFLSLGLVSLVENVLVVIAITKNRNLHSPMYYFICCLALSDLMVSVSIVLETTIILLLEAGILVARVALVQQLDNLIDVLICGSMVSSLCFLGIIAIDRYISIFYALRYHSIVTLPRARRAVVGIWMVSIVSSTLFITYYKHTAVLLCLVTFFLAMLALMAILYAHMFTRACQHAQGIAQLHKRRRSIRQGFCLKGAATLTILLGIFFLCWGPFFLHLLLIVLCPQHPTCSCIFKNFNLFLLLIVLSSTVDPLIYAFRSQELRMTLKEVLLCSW", "test": "In vitro cell binding assay", "set-up": "species or system murine", "details": "B16F10 cells", "how_it_was_run": "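B16F10 cells were grown in high-glucose DMEM with 10% FBS and penicillin/streptomycin at 37 °C and 5% CO2. Cells (0.5 × 10^6) were resuspended in DMEM with 25 mM HEPES, 0.2% BSA and 0.3 mM 1,10-phenanthroline. They were incubated for 90 min at 37 °C with test compound (10^−12–10^−6 M) and ~40,000 cpm 125I-(Tyr2)-NDP. Cells were washed three times with ice-cold PBS and counted. IC50 was taken as the competitor concentration giving 50% inhibition of radioligand binding.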"}, "MC1R [2]": {"molecular_target": "T1, MC1R", "details": "previous studies; ref [19]; cited from earlier work"}, "[3]": {"details": "Foxn1 nude mice, A375M, 2 h p.i., i.v. 110-130 μCi, mean ± SD, n = 3"}, "[4]": {"details": "C57BL/6 mice, B16F10, 2 h p.i., i.v. 110-130 μCi, mean ± SD, n = 3"}}, "note": "“Also recorded” adds a separate entry of the source."}
{"molecule": "CC(=O)N[C@H](CCCCNC(=O)C(C)F)C(=O)N[C@@H](CS)C(=O)N[C@@H](CS)C(=O)N[C@@H](CCC(=O)O)C(=O)N[C@@H](Cc1c[nH]cn1)C(=O)N[C@H](Cc1ccccc1)C(=O)N[C@@H](CCCNC(=N)N)C(=O)N[C@@H](Cc1c[nH]c2ccccc12)C(=O)N[C@@H](CS)C(=O)N[C@@H](CCCNC(=N)N)C(=O)N1CCC[C@H]1C(=O)N[C@H](C(N)=O)C(C)C", "note": "(some centres unmarked) [^18F-FP-RMSH-1]", "values": [{"measurement": "A375M tumor uptake compared with B16F10 tumors", "setting": "A375M human melanoma; 2 h p.i., P < 0.01", "value": "significantly lower than in B16F10 tumors"}, {"measurement": "Heart uptake", "setting": "A375M human melanoma; [3]", "value": "0.41 ± 0.19", "unit": "%ID/g"}, {"measurement": "Intestine uptake", "setting": "A375M human melanoma; [3]", "value": "0.40 ± 0.19", "unit": "%ID/g"}, {"measurement": "Liver uptake", "setting": "A375M human melanoma; [3]", "value": "0.69 ± 0.21", "unit": "%ID/g"}, {"measurement": "Pancreas uptake", "setting": "A375M human melanoma; [3]", "value": "0.78 ± 0.49", "unit": "%ID/g"}, {"measurement": "Muscle uptake", "setting": "B16F10 murine melanoma; B16F10 model", "value": "low uptake in muscle"}, {"measurement": "blood clearance", "setting": "B16F10 murine melanoma; B16F10 model", "value": "rapid blood clearance"}, {"measurement": "lung and liver uptake compared with ^18F-FB-RMSH-1", "setting": "B16F10 murine melanoma; B16F10 model", "value": "much lower uptake in lung and liver"}, {"measurement": "tumor-to-blood and tumor-to-muscle ratios compared with ^18F-FB-RMSH-1", "setting": "B16F10 murine melanoma; B16F10 model", "value": "Much higher tumor-to-blood and tumor-to-muscle ratios"}, {"measurement": "kidney uptake compared with ^18F-FB-RMSH-1", "setting": "B16F10 murine melanoma; B16F10 tumor bearing mice, P < 0.05", "value": "lower kidney uptake"}, {"measurement": "Tumor / Muscle uptake ratio", "setting": "B16F10 murine melanoma; [4]", "value": "9.36 ± 3.98"}, {"measurement": "PET tumor uptake and tumor-to-background ratio, A375M", "setting": "A375M melanoma; 1 and 2 h, compared with B16F10 tumor bearing mice", "value": "much lower tumor uptake and poor tumor-to-background ratio"}, {"measurement": "PET kidney activity accumulation, A375M", "setting": "A375M melanoma; 1 and 2 h p.i.", "value": "high activity accumulation in kidneys"}, {"measurement": "PET visibility of A375M tumor", "setting": "A375M melanoma; 1 and 2 h p.i.", "value": "barely discernable; also recorded: barely noticeable"}, {"measurement": "PET liver and kidney uptake", "setting": "B16F10 tumors; B16F10, 1 and 2 h p.i.", "value": "moderate to high uptake in liver and kidney"}, {"measurement": "PET tumor delineation / image quality", "setting": "B16F10 tumors", "value": "Improved quality of PET images; also recorded: clearly delineated over the background at 1 and 2 h p.i"}]}
{"molecule": "CC(=O)N[C@H](CCCCNC(=O)C(C)F)C(=O)N[C@@H](CS)C(=O)N[C@@H](CS)C(=O)N[C@@H](CCC(=O)O)C(=O)N[C@@H](Cc1c[nH]cn1)C(=O)N[C@H](Cc1ccccc1)C(=O)N[C@@H](CCCNC(=N)N)C(=O)N[C@@H](Cc1c[nH]c2ccccc12)C(=O)N[C@@H](CS)C(=O)N[C@@H](CCCNC(=N)N)C(=O)N1CCC[C@H]1C(=O)N[C@H](C(N)=O)C(C)C", "note": "(some centres unmarked) [^18F-FP-RMSH-2]", "values": [{"measurement": "liver and lung uptake compared with ^18F-FB-RMSH-2, A375M", "setting": "A375M human melanoma; \"in both models\" (P < 0.05), A375M model", "value": "lower"}, {"measurement": "liver and kidney uptake compared with ^18F-FP-RMSH-1, A375M", "setting": "A375M human melanoma; A375M model, P < 0.05", "value": "higher uptake in liver and kidney"}, {"measurement": "Blood uptake", "setting": "A375M human melanoma; [3]", "value": "0.20 ± 0.09", "unit": "%ID/g"}, {"measurement": "Bone uptake", "setting": "A375M human melanoma; [3]", "value": "0.25 ± 0.12", "unit": "%ID/g"}, {"measurement": "Brain uptake", "setting": "A375M human melanoma; [3]", "value": "0.04 ± 0.01", "unit": "%ID/g"}, {"measurement": "Heart uptake", "setting": "A375M human melanoma; [3]", "value": "0.18 ± 0.07", "unit": "%ID/g"}, {"measurement": "Intestine uptake", "setting": "A375M human melanoma; [3]", "value": "0.17 ± 0.00", "unit": "%ID/g"}, {"measurement": "Liver uptake", "setting": "A375M human melanoma; [3]", "value": "1.66 ± 0.08", "unit": "%ID/g"}, {"measurement": "Lung uptake", "setting": "A375M human melanoma; [3]", "value": "0.47 ± 0.21", "unit": "%ID/g"}, {"measurement": "Muscle uptake", "setting": "A375M human melanoma; [3]", "value": "0.10 ± 0.02", "unit": "%ID/g"}, {"measurement": "Pancreas uptake", "setting": "A375M human melanoma; [3]", "value": "0.09 ± 0.01", "unit": "%ID/g"}, {"measurement": "Spleen uptake", "setting": "A375M human melanoma; [3]", "value": "0.27 ± 0.03", "unit": "%ID/g"}, {"measurement": "Stomach uptake", "setting": "A375M human melanoma; [3]", "value": "0.52 ± 0.50", "unit": "%ID/g"}, {"measurement": "Tumor / Blood uptake ratio", "setting": "A375M human melanoma; [3]", "value": "2.90 ± 0.04"}, {"measurement": "Tumor / Muscle uptake ratio", "setting": "A375M human melanoma; [3]", "value": "6.40 ± 2.66"}, {"measurement": "liver and lung uptake compared with ^18F-FB-RMSH-2, B16F10", "setting": "B16F10 murine melanoma; \"in both models\" (P < 0.05), B16F10 model", "value": "lower"}, {"measurement": "Blood uptake", "setting": "B16F10 murine melanoma; [4]", "value": "0.31 ± 0.11", "unit": "%ID/g"}, {"measurement": "Bone uptake", "setting": "B16F10 murine melanoma; [4]", "value": "0.52 ± 0.08", "unit": "%ID/g"}, {"measurement": "Brain uptake", "setting": "B16F10 murine melanoma; [4]", "value": "0.04 ± 0.01", "unit": "%ID/g"}, {"measurement": "Heart uptake", "setting": "B16F10 murine melanoma; [4]", "value": "0.21 ± 0.06", "unit": "%ID/g"}, {"measurement": "Intestine uptake", "setting": "B16F10 murine melanoma; [4]", "value": "0.91 ± 0.33", "unit": "%ID/g"}, {"measurement": "Lung uptake", "setting": "B16F10 murine melanoma; [4]", "value": "0.64 ± 0.15", "unit": "%ID/g"}, {"measurement": "Muscle uptake", "setting": "B16F10 murine melanoma; [4]", "value": "0.20 ± 0.05", "unit": "%ID/g"}, {"measurement": "Pancreas uptake", "setting": "B16F10 murine melanoma; [4]", "value": "0.10 ± 0.03", "unit": "%ID/g"}, {"measurement": "Spleen uptake", "setting": "B16F10 murine melanoma; [4]", "value": "0.53 ± 0.03", "unit": "%ID/g"}, {"measurement": "Stomach uptake", "setting": "B16F10 murine melanoma; [4]", "value": "0.42 ± 0.14", "unit": "%ID/g"}, {"measurement": "Tumor / Blood uptake ratio", "setting": "B16F10 murine melanoma; [4]", "value": "2.74 ± 0.80"}, {"measurement": "Tumor / Muscle uptake ratio", "setting": "B16F10 murine melanoma; [4]", "value": "3.98 ± 1.09"}, {"measurement": "liver uptake compared with ^18F-FP-RMSH-1", "setting": "B16F10 murine melanoma; biodistribution, 2 h", "value": "higher uptake in liver"}, {"measurement": "PET tumor uptake compared with ^18F-FP-RMSH-1", "setting": "B16F10 tumors; B16F10, 1 and 2 h, ROI quantification, P < 0.01", "value": "much lower tumor uptake"}, {"measurement": "PET liver and kidney uptake", "setting": "B16F10 tumors; B16F10, 1 and 2 h p.i.", "value": "moderate to high uptake in liver and kidney"}, {"measurement": "PET kidney uptake compared with ^18F-FP-RMSH-1", "setting": "B16F10 tumors; B16F10, 1 and 2 h p.i., ROI quantification, n = 3, P < 0.01", "value": "much higher uptake in kidney"}, {"measurement": "PET tumor delineation / image quality", "setting": "B16F10 tumors", "value": "much less prominent tumor uptake"}]}
{"molecule": "CC(=O)N[C@H](CCCCNC(=O)C(C)F)C(=O)N[C@@H](CS)C(=O)N[C@@H](CS)C(=O)N[C@@H](CCC(=O)O)C(=O)N[C@@H](Cc1c[nH]cn1)C(=O)N[C@H](Cc1ccccc1)C(=O)N[C@@H](CCCNC(=N)N)C(=O)N[C@@H](Cc1c[nH]c2ccccc12)C(=O)N[C@@H](CS)C(=O)N[C@@H](CCCNC(=N)N)C(=O)N1CCC[C@H]1C(=O)N[C@H](C(N)=O)C(C)C", "note": "(some centres unmarked) [^19F-FP-RMSH-1]", "values": [{"measurement": "receptor binding affinity", "setting": "MC1R [1]", "value": "within low nM range"}]}
{"molecule": "CC(=O)N[C@H](CCCCNC(=O)C(C)F)C(=O)N[C@@H](CS)C(=O)N[C@@H](CS)C(=O)N[C@@H](CCC(=O)O)C(=O)N[C@@H](Cc1c[nH]cn1)C(=O)N[C@H](Cc1ccccc1)C(=O)N[C@@H](CCCNC(=N)N)C(=O)N[C@@H](Cc1c[nH]c2ccccc12)C(=O)N[C@@H](CS)C(=O)N[C@@H](CCCNC(=N)N)C(=O)N1CCC[C@H]1C(=O)N[C@H](C(N)=O)C(C)C", "note": "(some centres unmarked) [^19F-FP-RMSH-2]", "values": [{"measurement": "receptor binding affinity", "setting": "MC1R [1]", "value": "within low nM range"}]}
{"molecule": "Ac-d,Lys-ReCCMSH(Arg^11) (sidechain bridge or staple) [RMSH-1]", "values": [{"measurement": "MC1R binding affinity of unconjugated RMSH isomers", "setting": "MC1R [2]", "value": "high MC1R binding affinity in nanomolar (nM) range"}]}
{"molecule": "Ac-d,Lys-ReCCMSH(Arg^11) (sidechain bridge or staple) [RMSH-2]", "values": [{"measurement": "MC1R binding affinity of unconjugated RMSH isomers", "setting": "MC1R [2]", "value": "high MC1R binding affinity in nanomolar (nM) range"}]}
